Tests used:
[1] = molecular target: Neuronal acetylcholine receptor; alpha4/beta2 (Homo sapiens, UniProt P17787+P43681); experiment: Binding affinity against nicotinic acetylcholine receptor alpha4-beta2 in human HEK293 cells using [3H]- nicotine as radioligand; format: cell-based
[2] = molecular target: Neuronal acetylcholine receptor; alpha4/beta2 (Rattus norvegicus, UniProt P09483+P12390); experiment: Inhibition of [3H]-nicotine binding to nicotinic acetylcholine receptor alpha4-beta2 in rat cortex
Chain of Neuronal acetylcholine receptor; alpha4/beta2 (Rattus norvegicus, UniProt P09483+P12390) (P09483 whole entry): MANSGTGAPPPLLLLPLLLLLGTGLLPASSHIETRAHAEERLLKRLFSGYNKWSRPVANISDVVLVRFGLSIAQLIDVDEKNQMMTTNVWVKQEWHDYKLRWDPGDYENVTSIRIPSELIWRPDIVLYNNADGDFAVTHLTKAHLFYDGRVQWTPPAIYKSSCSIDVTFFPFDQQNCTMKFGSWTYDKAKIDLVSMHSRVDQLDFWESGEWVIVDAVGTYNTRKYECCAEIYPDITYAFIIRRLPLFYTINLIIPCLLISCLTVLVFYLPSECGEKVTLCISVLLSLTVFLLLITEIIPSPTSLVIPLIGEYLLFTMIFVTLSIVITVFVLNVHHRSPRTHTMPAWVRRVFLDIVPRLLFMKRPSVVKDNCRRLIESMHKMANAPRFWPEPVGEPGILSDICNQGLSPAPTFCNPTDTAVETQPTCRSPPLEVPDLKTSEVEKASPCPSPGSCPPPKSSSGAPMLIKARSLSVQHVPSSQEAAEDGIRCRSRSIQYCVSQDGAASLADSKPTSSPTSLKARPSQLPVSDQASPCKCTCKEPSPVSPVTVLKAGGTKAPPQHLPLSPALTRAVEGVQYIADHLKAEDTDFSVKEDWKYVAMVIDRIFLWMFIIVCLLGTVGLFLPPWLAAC
Chain of Neuronal acetylcholine receptor; alpha4/beta2 (Rattus norvegicus, UniProt P09483+P12390) (P12390 whole entry): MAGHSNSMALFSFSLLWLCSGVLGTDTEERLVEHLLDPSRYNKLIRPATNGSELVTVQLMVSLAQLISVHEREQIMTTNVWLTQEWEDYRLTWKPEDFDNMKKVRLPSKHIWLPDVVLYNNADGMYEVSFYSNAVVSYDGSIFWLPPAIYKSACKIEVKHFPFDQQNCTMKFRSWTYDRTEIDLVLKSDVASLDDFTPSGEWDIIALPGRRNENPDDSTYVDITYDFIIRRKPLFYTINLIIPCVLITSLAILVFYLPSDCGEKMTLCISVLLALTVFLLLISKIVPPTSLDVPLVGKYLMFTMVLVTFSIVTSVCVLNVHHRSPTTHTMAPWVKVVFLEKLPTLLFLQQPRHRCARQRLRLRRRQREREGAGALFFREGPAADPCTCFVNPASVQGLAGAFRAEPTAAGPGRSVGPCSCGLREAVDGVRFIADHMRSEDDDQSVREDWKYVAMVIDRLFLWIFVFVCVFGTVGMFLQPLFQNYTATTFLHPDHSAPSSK

[3] = molecular target: Neuronal acetylcholine receptor subunit alpha-7 (Homo sapiens, UniProt P36544); experiment: Inhibition of [3H]alpha-bungarotoxin binding to nicotinic acetylcholine receptor alpha7 of IMR32 cells; format: cell-based, IMR-32
Chain of Neuronal acetylcholine receptor subunit alpha-7 (P36544 whole entry): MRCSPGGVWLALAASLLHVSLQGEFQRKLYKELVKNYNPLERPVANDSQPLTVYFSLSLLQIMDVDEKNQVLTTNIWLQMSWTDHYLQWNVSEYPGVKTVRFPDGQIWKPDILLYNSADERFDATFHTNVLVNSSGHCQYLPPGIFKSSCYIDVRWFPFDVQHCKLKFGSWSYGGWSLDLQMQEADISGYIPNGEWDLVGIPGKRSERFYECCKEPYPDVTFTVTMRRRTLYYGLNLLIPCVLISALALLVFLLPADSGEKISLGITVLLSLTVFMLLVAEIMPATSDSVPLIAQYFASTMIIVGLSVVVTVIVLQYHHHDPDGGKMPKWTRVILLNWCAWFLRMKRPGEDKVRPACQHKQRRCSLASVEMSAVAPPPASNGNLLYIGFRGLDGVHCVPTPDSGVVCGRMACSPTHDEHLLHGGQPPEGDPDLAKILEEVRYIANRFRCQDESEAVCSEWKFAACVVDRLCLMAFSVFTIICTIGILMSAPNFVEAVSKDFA

[4] = molecular target: Neuronal acetylcholine receptor; alpha3/beta4 (Homo sapiens, UniProt P30926+P32297); experiment: Inhibition of [3H]epibatidine binding to nicotinic acetylcholine receptor alpha3-beta4 of IMR32 cells; format: cell-based, IMR-32
Chain of Neuronal acetylcholine receptor; alpha3/beta4 (P30926 whole entry): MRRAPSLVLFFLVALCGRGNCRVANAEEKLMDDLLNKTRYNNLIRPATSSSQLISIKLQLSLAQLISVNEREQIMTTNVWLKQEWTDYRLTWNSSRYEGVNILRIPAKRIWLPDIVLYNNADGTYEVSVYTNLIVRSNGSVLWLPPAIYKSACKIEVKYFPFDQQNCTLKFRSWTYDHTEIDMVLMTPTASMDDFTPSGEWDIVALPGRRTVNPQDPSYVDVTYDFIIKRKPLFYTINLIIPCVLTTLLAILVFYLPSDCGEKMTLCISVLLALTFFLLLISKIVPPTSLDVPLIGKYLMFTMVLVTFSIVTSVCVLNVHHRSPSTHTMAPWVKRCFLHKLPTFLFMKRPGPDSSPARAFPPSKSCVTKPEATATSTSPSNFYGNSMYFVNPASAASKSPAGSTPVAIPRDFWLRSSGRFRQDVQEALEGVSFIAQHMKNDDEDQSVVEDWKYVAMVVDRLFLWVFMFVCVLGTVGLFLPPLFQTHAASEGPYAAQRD
Chain of Neuronal acetylcholine receptor; alpha3/beta4 (P32297 whole entry): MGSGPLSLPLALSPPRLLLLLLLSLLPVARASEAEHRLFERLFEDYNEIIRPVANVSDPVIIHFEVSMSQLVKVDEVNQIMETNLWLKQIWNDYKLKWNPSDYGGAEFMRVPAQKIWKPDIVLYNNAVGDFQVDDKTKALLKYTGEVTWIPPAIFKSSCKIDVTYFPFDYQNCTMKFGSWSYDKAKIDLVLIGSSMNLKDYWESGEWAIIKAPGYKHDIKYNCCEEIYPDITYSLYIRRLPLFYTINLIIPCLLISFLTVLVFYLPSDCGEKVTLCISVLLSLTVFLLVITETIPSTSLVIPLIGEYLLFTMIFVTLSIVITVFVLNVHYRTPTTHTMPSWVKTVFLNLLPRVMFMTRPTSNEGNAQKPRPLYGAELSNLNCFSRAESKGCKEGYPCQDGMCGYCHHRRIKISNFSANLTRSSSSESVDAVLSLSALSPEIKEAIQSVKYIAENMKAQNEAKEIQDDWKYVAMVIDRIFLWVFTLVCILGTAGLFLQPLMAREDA
Summary of the method: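 Displacement of [3H]epibatidine binding in IMR32 cells, taken as the α3β4 nAChR site.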

[5] = Inhibition of [3H]alpha-bungarotoxin binding to nicotinic acetylcholine receptor alpha-1-beta-1-delta-gamma of electroplax; set-up: species or system pisces

Chain of Neuronal acetylcholine receptor; alpha4/beta2 (Homo sapiens, UniProt P17787+P43681) (P17787 whole entry): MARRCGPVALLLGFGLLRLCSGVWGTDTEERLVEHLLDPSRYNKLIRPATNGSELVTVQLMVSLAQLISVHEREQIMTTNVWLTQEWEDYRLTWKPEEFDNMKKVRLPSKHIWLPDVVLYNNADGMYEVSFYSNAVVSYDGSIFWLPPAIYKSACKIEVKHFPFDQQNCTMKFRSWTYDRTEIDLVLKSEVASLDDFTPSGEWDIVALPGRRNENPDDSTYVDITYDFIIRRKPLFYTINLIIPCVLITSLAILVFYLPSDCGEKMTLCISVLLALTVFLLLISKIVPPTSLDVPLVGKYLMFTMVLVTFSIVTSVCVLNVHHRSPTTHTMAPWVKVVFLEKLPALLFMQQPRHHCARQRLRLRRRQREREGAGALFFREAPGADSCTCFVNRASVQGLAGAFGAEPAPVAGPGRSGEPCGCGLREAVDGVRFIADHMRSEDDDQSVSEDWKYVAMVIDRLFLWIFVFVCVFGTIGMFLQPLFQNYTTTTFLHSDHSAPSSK
Chain of Neuronal acetylcholine receptor; alpha4/beta2 (Homo sapiens, UniProt P17787+P43681) (P43681 whole entry): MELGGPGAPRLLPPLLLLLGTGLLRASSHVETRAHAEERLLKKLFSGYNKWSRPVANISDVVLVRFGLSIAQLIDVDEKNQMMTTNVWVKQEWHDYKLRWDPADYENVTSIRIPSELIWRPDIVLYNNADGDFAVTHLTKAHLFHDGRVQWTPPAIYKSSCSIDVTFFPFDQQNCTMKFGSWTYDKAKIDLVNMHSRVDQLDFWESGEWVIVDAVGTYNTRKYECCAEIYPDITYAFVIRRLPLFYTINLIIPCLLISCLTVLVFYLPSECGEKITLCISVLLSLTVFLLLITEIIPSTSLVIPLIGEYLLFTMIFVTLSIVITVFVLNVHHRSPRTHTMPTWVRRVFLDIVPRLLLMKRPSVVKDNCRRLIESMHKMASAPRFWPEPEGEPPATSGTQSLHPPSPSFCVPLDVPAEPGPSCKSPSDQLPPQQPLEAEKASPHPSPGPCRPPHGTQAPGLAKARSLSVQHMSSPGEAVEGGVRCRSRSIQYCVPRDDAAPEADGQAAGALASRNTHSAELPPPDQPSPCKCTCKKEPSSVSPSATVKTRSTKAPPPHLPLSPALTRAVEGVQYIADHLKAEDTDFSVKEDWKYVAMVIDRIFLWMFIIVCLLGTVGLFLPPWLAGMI

SMILES | Ki [1] | further results
COc1ccc2c(c1)CC1CNCC2C1 (stereo unspecified) | 1.4 nM | Ki [2]: 3.2 nM; Ki [3]: 2400 nM; Ki [4]: 810 nM
COc1ccc(-c2ccc3c(c2)CC2CNCC3C2)cc1 (stereo unspecified) | 370 nM | –
FC(F)Oc1ccc2c(c1)CC1CNCC2C1 (stereo unspecified) | 7 nM | Ki [3]: 1700 nM
FC(F)(F)c1ccc(-c2ccc3c(c2)CC2CNCC3C2)cc1 (stereo unspecified) | 200 nM | –
c1ccc(-c2ccc3c(c2)CC2CNCC3C2)cc1 (stereo unspecified) | > 500 nM | –
COc1ccc2c(c1O)CC1CNCC2C1 (stereo unspecified) | 13 nM | –
Oc1cccc2c1CC1CNCC2C1 (stereo unspecified) | 2.9 nM | –
c1cncc(-c2ccc3c(c2)CC2CNCC3C2)c1 (stereo unspecified) | > 500 nM | –
COc1ccc2c(c1)C1CNCC(C2)C1 (stereo unspecified) | – | Ki [2]: 90 nM
O=c1oc2ccc3c(c2o1)CC1CNCC3C1 (stereo unspecified) | > 500 nM | –
O=[N+]([O-])c1ccc2c(c1)C1CNCC(C2)C1 (stereo unspecified) | 6.5 nM | Ki [4]: 980 nM
O=[N+]([O-])c1ccc2c(c1)CC1CNCC2C1 (stereo unspecified) | 4.9 nM | Ki [4]: 340 nM
COC(=O)c1ccc2c(c1)CC1CNCC2C1 (stereo unspecified) | 34 nM | –
Fc1ccc2c(c1)CC1CNCC2C1 (stereo unspecified) | 2 nM | Ki [3]: 350 nM; Ki [4]: 710 nM
Fc1cccc2c1CC1CNCC2C1 (stereo unspecified) | 6.5 nM | Ki [3]: 830 nM
CC(C)(O)c1ccc2c(c1)CC1CNCC2C1 (stereo unspecified) | 264 nM | –
COc1cccc2c1CC1CNCC2C1 (stereo unspecified) | > 500 nM | –
Nc1cccc(-c2ccc3c(c2)CC2CNCC3C2)c1 (stereo unspecified) | > 500 nM | –
CC(C)c1ccc2c(c1)CC1CNCC2C1 (stereo unspecified) | 72 nM | –
CCOc1ccc2c(c1)CC1CNCC2C1 (stereo unspecified) | 13 nM | –
Oc1ccc2c(c1)C1CNCC(C2)C1 (stereo unspecified) | – | Ki [2]: 75 nM
O=[N+]([O-])c1cccc2c1C1CNCC(C2)C1 (stereo unspecified) | 14 nM | –
Fc1ccc2c(c1F)CC1CNCC2C1 (stereo unspecified) | 0.44 nM | Ki [5]: 3000 nM; Ki [3]: 520 nM; Ki [4]: 810 nM
NC(=O)COc1ccc2c(c1)CC1CNCC2C1 (stereo unspecified) | > 500 nM | –
c1ccc2c(c1)CC1CNCC2C1 (stereo unspecified) | 34 nM | Ki [2]: 65 nM
c1cc2c(c3c1CC1CNCC3C1)OCO2 (stereo unspecified) | 5.7 nM | Ki [5]: 4500 nM; Ki [3]: 5100 nM; Ki [4]: 1900 nM
Oc1ccc2c(c1)CC1CNCC2C1 (stereo unspecified) | 90 nM | –
O=c1cccc2n1C[C@@H]1CNC[C@H]2C1 [CYTISINICLINE] | 0.23 nM | Ki [5]: 250 nM; Ki [3]: 4200 nM

Source: ChEMBL document CHEMBL1139609, “In pursuit of alpha4beta2 nicotinic receptor partial agonists for smoking cessation: carbon analogs of (-)-cytisine” (Bioorg Med Chem Lett, 2005)
